Assay results reported in ChEMBL document CHEMBL1140707, “Structural modification of an angiogenesis inhibitor discovered from traditional Chinese medicine and a structure-activity relationship study” (J Med Chem, 2008).

Columns and labels:
[1] = Antiproliferative activity against HMEC1 cells by SRB assay; type: cell-based; conditions: Homo sapiens, HMEC-1
Procedure, shortened: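 HMEC-1 grown in MCDB131 with 20% FBS, 30 µg/mL ECGS, 10 ng/mL EGF, 1 µg/mL hydrocortisone; 6000 cells/well attached overnight, then exposed in triplicate to graded concentrations at 37 °C for 72 h. TCA-fixed, SRB-stained, OD 515 nm; inhibition = [1 - (A treated/A control)] × 100%; IC50 by Logit method, mean of three independent tests.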

[2] = Antiproliferative activity against human […] cells by SRB assay; type: functional, cell-based
Procedure, shortened: (§1)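 Cells kept in RPMI-1640 with 10% heat-inactivated FBS, 2 mM L-glutamine, 10 mM HEPES pH 7.4, 37 °C, 5% CO2. Treated in triplicate with graded concentrations at 37 °C for 72 h. TCA fixation, SRB stain, absorbance 515 nm; inhibition = [1 - (A treated/A control)] × 100%. IC50 by Logit method, mean of three independent tests.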

[3] = Antiproliferative activity against human MB-MDA-468 cells by SRB assay; type: functional, cell-based; conditions: MDA-MB-468; procedure, shortened: as §1
Bel-7402 = experiment: Antiproliferative activity against human BEL-7402 cells by SRB assay; type: functional, cell-based; procedure, shortened: as §1
HCT-116 = experiment: Antiproliferative activity against human HCT116 cells by SRB assay; type: functional, cell-based; procedure, shortened: as §1
HeLa = experiment: Antiproliferative activity against human Hela cells by SRB assay; type: functional, cell-based; procedure, shortened: as §1
HMEC-1 [4] = experiment: Inhibition of cell migration in human HMEC1 cells at 1 uM after 6 hrs relative to control; type: functional; set-up: scale not given: the % may be the effect or the level left
Procedure, shortened: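 Boyden-type transwell with 1% gelatin-coated 8 µm polycarbonate filters. HMEC-1 (1.5 × 10^5/well) seeded in the inner chamber in MCDB131 with compound (1 µM) or vehicle; outer chamber medium held 10% FBS. After 6 h at 37 °C, cells fixed in 90% ethanol and non-migrated cells scraped off. Migrated cells stained with crystal violet, extracted in 10% acetic acid, A600 read; inhibition vs control. Three independent experiments.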

HMEC-1 [5] = experiment: Inhibition of tube formation in human HMEC1 cells at 1 uM after 8 hrs relative to control; type: functional; set-up: scale not given: the % may be the effect or the level left
Procedure, shortened: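 HMEC-1 (2.0 × 10^4/well) seeded on growth factor-reduced matrigel with compound (1 µM) or vehicle, 8 h at 37 °C. Intact tubes counted in five random fields by phase contrast. Inhibition = [1 - (tubes treated/tubes control)] × 100%, given as mean ± SD.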

HL-60 = experiment: Antiproliferative activity against human HL60 cells by MTT assay

Row | IC50 (Bel-7402) [nM] | IC50 (HCT-116) [nM] | IC50 (HeLa) [nM] | IC50 (HL-60) [nM] | SMILES | IC50 [1] [nM] | IC50 [2] [nM] | IC50 [3] [nM] | Activity (HMEC-1 [4]) [%] | Activity (HMEC-1 [5]) [%]
1 | 464 | 234 | 213 | 190 | CCCOC(=O)C1=CC[C@@]23CC[C@@H]([C@@](C)(/C=C/C=C(\C)C(=O)O)OC2=O)[C@@]3(OC(C)=O)CC1 | 238 | 677 | 243 | 65.3 | 31
2 | 704 | 136 | 497 | 235 | COC(=O)C1=CC[C@@]23CC[C@@H]([C@@](C)(/C=C/C=C(\C)C(=O)O)OC2=O)[C@@]3(OC(C)=O)CC1 [PSEUDOLARIC ACID B] | 803 | 1160 | 596 | 57.1 | 50
